The results in this text go back to ChEMBL document CHEMBL3351905, “Cyclic Penta- and Hexaleucine Peptides without N-Methylation Are Orally Absorbed” (ACS Med Chem Lett, 2014).

Peptide text beside a SMILES is read from it.

A short description of series [1]: Apparent permeability in RRCK cells at 8 uM at pH 7.4 incubated for 2 hrs by LC-MS/MS method. In kind it is ADME, cell-based, Canis lupus familiaris, MDCKII-LE. The following applies: dog, MDCK.
Series [2] is described as follows: Oral bioavailability in Wistar rat at 10 mg/kg measured over 8 hrs by LC-MS method. The following applies: in vivo. In kind it is ADME, organism-based.
Series [3] in a line: Permeability in human Caco2 cells at 10 uM by LC-MS method. The series is classed as ADME, cell-based. The following applies: caco-2, 10 µM. The method in brief: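 Caco-2 monolayers; compound at 10 μM, cyclosporin A comparator at 30 μM; medium 0.05% DMSO in HEPES buffer, pH 7.4, 37 °C; apparent permeability in cm·s–1.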
A general note: Caco-2 monolayers are a common model of the intestinal barrier.

Series [4] can be described thus: Apparent permeability in RRCK cells at 8 uM at pH 7.4 incubated for 2 hrs by LC-MS/MS method relative to CSA. The series is classed as ADME, cell-based, Canis lupus familiaris. The following applies: dog, mdckii-le, pH 7.4, 2 h. Summed up:
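RRCK monolayers (no active transporters); compound at 8 μM alongside cyclosporin A at 8 μM; medium 0.05% DMSO in HEPES buffer, pH 7.4, 37 °C; apparent permeability expressed in cm·s–1.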

Series [5] in a line: Clearance in Wistar rat at 1 mg/kg, iv by LC-MS method. In kind it is ADME, organism-based. More on the design: dose 1 mg/kg, route intravenous. The following applies: in vivo.

By Papp is commonly meant a coefficient for how fast a substance crosses the barrier. By bioavailability is commonly meant dose-corrected exposure relative to a reference, in per cent. Broadly, the clearance is a measure of how efficiently the substance is removed, as volume per time. The low end stands for a low capacity for elimination, the high end for a high capacity for elimination. Take `CC(C)C[C@@H]1NC(=O)[C@H](CC(C)C)NC(=O)[C@H](CC(C)C)NC(=O)[C@@H](CC(C)C)NC(=O)[C@H](CC(C)C)NC(=O)[C@H](CC(C)C)NC1=O`: in series [1], the apparent permeability coefficient (Papp) at 2 h, 8 µM was above 1 ×10⁻⁶ cm/s. In addition, in series [2], the bioavailability was found to be 9%. Also, the permeability entry in series [3] was “permeable”. Moreover, the “fold change (FC)” value in series [4] is reported as 2. Moreover, in series [5], the clearance stood at 24.1 mL/min/kg.

With `CC(C)C[C@@H]1NC(=O)[C@H](CC(C)C)NC(=O)[C@H](CC(C)C)NC(=O)[C@H](CC(C)C)NC(=O)[C@H](CC(C)C)NC(=O)[C@H](CC(C)C)NC1=O`, in series [1], the Papp at 2 h, 8 µM is above 1 ×10⁻⁶ cm/s. The bioavailability in series [2] was found to be 17%. In addition, the permeability entry in series [3] is recorded as “permeable”. The “fold change (FC)” value in series [4] came to 2. The clearance in series [5] is 4.7 mL/min/kg.

In the case of `CC(C)C[C@@H]1NC(=O)[C@H](CC(C)C)NC(=O)[C@H](CC(C)C)NC(=O)[C@H](CC(C)C)NC(=O)[C@H](CC(C)C)NC1=O` (cyclo(LLLLL)), the Papp at 2 h, 8 µM in series [1] was determined as 1.7 ×10⁻⁶ cm/s. The bioavailability in series [2] was 4%. Besides, the permeability entry in series [3] is reported as “permeable”.
